Reference: ChEMBL document CHEMBL3351368, “Biphenyl-4-carboxylic acid [2-(1H-indol-3-yl)-ethyl]-methylamide (CA224), a nonplanar analogue of fascaplysin, inhibits Cdk4 and tubulin polymerization: evaluation of in vitro and in vivo anticancer activity” (J Med Chem, 2014)
≈ marks a conversion by molar mass, not a printed value. Calls of active or inactive are those of the source.

How the values were obtained:
[1] = system: NCI-H358; assay: Growth inhibition of p53 null, pRb null human NCI-H358 cells after 48 hrs by MTT assay; format: functional, cell-based; details: NCI-H358, 48 h
How it was run: (§1)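 MTT cell proliferation assay. IC50 (µM) was defined as the concentration giving 50% inhibition of cell growth.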

[2] = target: Serine/threonine-protein kinase PLK3 (Homo sapiens) (UniProt Q9H4B4); assay: Inhibition of human Plk3 assessed as enzyme activity at 10 uM
Serine/threonine-protein kinase PLK3 (Homo sapiens), sequence (Q9H4B4 whole entry, looked up): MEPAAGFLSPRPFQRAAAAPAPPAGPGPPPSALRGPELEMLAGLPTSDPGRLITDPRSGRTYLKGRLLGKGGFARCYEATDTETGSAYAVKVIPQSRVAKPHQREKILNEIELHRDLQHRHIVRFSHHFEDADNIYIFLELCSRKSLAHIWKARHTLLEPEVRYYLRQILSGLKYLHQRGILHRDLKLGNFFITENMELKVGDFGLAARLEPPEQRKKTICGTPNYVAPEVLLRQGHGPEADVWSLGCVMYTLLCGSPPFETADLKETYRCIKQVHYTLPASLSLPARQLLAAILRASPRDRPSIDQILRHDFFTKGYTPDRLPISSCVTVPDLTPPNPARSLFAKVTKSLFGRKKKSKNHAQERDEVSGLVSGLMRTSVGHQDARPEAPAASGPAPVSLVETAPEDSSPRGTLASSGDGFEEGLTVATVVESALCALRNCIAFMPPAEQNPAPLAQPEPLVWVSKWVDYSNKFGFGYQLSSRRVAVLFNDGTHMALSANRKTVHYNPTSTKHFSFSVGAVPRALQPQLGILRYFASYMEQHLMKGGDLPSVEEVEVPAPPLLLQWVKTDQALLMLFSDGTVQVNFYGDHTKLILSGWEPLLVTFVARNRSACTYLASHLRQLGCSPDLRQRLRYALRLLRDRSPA

[3] = system: A549; assay: Increase in p27 level in p53+, pRb+ human A549 cells at IC50 concentration after 24 hrs by Western blot analysis
[4] = system: A549; assay: Reduction cyclin B1 level in p53+, pRb+ human A549 cells at IC50 concentration after 24 hrs by Western blot analysis
[5] = system: NCI-H1299; assay: Growth inhibition of p53 null, pRb+ human NCI-H1299 cells after 48 hrs by MTT assay; format: functional, cell-based; details: NCI-H1299, 48 h; how it was run: as §1
[6] = target: CDK6/cyclin D1 (Homo sapiens) (UniProt P24385+Q00534); assay: Inhibition of human CDK6/cyclinD1 assessed as enzyme activity at 10 uM; format: protein-complex assay
[7] = AUC (0 to t) in BALB/c mouse at 1 mg/kg, iv; format: ADME, organism-based; set-up: dose 1 mg/kg, route intravenous; details: plasma
How it was run: (§2)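 BALB/c mice given a single dose of 1.0 mg/kg IV or 10 mg/kg orally; plasma concentration followed over time and pharmacokinetic parameters derived from the time-concentration profile.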

[8] = system: Mus musculus; assay: Toxicity in human HCT116 cells xenografted in SCID mouse assessed as change in body weight at 100 mg/kg, ip relative to untreated control; format: organism-based, HCT-116; set-up: dose 100 mg/kg, route intraperitoneal; details: in vivo
How it was run: (§3)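 SCID male mice, 18-25 g, 6-8 weeks old, received 6.6 × 10^6 HCT-116 cells subcutaneously on the dorsal side. Randomized into groups of 7 at 4-6 mm tumors (about 5 days), then dosed intraperitoneally for 9 consecutive days. Tumor size recorded every 2-5 days, weight = L×W²×0.5; %GI = 100 − %T/C. Body weight taken daily relative to start; Student t-test.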

[9] = system: MiaPaCa; assay: Effect on p53 level in p53His273 mutant, pRb+ human MiaPaCa cells at IC50 concentration after 48 hrs by Western blot analysis; format: functional
[10] = system: NCI-H460; assay: Induction of apoptosis in p53+, pRb+ human NCI-H460 cells assessed as fragmented nuclei/distrupted cell membrane after 24 hrs by DAPI staining-based flow cytometry; format: functional
[11] = system: NCI-H1299; assay: Induction of apoptosis in p53 null, pRb+ human NCI-H1299 cells assessed as fragmented nuclei/distrupted cell membrane at 1 to 10 uM by DAPI staining-based flow cytometry; details: TDE = time-dependent effect
[12] = AUC (0 to t) in BALB/c mouse at 10 mg/kg, po; format: ADME, organism-based; set-up: dose 10 mg/kg, route oral; details: plasma; how it was run: as §2
[13] = AUC (0 to infinity) in BALB/c mouse at 10 mg/kg, po; format: ADME, organism-based; set-up: time infinity, dose 10 mg/kg, route oral; details: plasma; how it was run: as §2
[14] = target: CYP2C9 (Homo sapiens, UniProt P11712); assay: Inhibition of human recombinant CYP2C9 at 10 uM; format: ADME
CYP2C9, sequence (P11712 whole entry): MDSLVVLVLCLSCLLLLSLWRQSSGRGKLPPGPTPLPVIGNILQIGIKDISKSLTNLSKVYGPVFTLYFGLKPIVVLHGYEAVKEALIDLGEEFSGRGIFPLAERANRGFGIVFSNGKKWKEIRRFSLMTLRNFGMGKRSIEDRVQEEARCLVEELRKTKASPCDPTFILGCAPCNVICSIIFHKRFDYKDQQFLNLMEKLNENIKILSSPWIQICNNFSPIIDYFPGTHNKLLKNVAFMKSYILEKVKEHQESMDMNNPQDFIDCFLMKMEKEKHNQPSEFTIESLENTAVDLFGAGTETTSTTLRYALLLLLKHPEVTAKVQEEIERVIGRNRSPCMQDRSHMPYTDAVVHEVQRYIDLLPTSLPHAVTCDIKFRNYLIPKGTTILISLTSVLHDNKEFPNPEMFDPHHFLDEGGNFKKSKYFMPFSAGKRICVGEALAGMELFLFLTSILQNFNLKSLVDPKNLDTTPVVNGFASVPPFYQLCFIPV

[15] = system: MiaPaCa; assay: Induction in Cdk1 level in p53His273 mutant, pRb+ human MiaPaCa cells at IC50 concentration after 48 hrs by Western blot analysis; format: functional
[16] = target: T1, Tubulin (Homo sapiens) (UniProt P68371+Q9H4B7+P0DPH7+P68366+Q13509+Q71U36+P04350+Q3ZCM7+P07437+P68363+Q9BQE3+Q6PEY2+Q13885+Q9BVA1+Q9BUF5); assay: Inhibition of tubulin (unknown origin) polymerization assessed as decrease in Vmax measured at 2.5 uM by spectrophotometry; format: protein-complex assay
How it was run: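 Purified tubulin polymerisation followed as absorbance increase over about 4000 s. Vmax (mOD/min) is taken as the read-out, with final polymer mass also noted. Compound is tested at 2.5, 5, 10 and 25 µM alongside untreated control, paclitaxel 10 µM (enhancer) and nocodazole 10 µM (inhibitor). Curves are the average of three independent experiments.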

[17] = target: CYP2D6 (Homo sapiens, UniProt P10635); assay: Inhibition of human recombinant CYP2D6 at 10 uM; format: ADME
CYP2D6, sequence (P10635 whole entry): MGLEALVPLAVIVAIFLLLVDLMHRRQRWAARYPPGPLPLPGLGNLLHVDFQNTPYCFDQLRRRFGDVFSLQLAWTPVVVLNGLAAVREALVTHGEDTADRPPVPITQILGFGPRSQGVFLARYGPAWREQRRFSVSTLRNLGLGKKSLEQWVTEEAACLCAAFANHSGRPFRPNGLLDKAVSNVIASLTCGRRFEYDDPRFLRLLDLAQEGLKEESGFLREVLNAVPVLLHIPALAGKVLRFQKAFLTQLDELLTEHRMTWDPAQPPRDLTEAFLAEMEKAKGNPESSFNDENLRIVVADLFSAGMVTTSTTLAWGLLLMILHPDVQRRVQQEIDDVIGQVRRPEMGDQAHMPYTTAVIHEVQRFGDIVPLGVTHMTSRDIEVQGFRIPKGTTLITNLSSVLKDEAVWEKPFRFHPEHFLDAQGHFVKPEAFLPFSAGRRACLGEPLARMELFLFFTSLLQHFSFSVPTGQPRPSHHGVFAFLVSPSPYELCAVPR

[18] = system: NCI-H358; assay: Cell cycle arrest in human NCI-H358 cells assessed as accumulation of cells at G2/M phase at IC50 concentration after 12 hrs by flow cytometry in presence of nocodazole for 18 hrs (reference value: 42%); format: functional
[19] = Solubility in simulated gastric fluid; format: ADME
[20] = Cell cycle arrest in SV-40 large T-antigen transformed human WI38 cells assessed as accumulation of cells at subG1 phase by flow cytometry; format: functional, cell-based; details: WI-38
[21] = target: CYP3A4 (Homo sapiens, UniProt P08684); assay: Inhibition of human recombinant CYP3A4 at 10 uM; format: ADME
CYP3A4, sequence (P08684 whole entry): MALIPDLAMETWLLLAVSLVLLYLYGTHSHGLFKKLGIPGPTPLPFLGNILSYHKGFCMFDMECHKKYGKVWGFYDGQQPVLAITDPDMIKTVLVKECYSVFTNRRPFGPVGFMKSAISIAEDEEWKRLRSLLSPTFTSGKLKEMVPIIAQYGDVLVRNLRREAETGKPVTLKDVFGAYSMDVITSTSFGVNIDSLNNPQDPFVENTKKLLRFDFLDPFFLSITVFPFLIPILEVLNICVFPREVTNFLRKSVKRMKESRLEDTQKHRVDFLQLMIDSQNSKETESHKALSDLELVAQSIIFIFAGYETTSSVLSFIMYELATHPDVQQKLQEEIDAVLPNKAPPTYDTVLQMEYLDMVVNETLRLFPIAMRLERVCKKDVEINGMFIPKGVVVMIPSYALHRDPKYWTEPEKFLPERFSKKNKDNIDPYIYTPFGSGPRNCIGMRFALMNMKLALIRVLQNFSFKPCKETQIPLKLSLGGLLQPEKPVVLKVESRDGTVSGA

[22] = target: T1, Tubulin (Homo sapiens); assay: Inhibition of tubulin (unknown origin) polymerization assessed as decrease in Vmax measured at 25 uM by spectrophotometry
[23] = system: NCI-H358; assay: Cell cycle arrest in human NCI-H358 cells assessed as accumulation of cells at S phase at IC50 concentration after 12 hrs by flow cytometry in presence of nocodazole for 18 hrs (reference value: 10%); format: functional
[24] = target: Cyclin-dependent kinase 1/cyclin B1 (Homo sapiens, UniProt P06493); assay: Binding affinity to human CDK1/cyclinB1; format: protein-complex assay
Cyclin-dependent kinase 1/cyclin B1, sequence (P06493 whole entry): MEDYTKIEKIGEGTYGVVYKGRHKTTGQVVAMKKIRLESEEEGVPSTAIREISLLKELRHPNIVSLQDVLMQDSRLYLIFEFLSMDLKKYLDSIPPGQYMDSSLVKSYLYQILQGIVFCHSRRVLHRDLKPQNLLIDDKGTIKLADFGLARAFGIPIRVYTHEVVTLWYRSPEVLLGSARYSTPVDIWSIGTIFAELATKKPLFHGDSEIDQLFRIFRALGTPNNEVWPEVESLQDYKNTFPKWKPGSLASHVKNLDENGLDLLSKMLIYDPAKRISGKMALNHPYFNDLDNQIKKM
Cyclin-dependent kinase 1/cyclin B1, sequence (P14635 whole entry, further chain): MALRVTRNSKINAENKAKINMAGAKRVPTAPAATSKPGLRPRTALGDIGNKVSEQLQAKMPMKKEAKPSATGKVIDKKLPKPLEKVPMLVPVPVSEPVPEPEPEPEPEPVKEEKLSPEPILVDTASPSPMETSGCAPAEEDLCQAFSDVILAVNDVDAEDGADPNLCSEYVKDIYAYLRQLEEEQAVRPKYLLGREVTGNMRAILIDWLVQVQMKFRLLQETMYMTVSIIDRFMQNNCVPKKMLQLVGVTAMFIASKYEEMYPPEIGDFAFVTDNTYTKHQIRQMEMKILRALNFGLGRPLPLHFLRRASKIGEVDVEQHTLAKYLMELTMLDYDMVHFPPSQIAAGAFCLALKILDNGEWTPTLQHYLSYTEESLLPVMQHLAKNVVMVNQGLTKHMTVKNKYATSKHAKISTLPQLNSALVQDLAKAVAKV

[25] = target: Cyclin-dependent kinase 7/ cyclin H (Homo sapiens) (UniProt P51946+P50613); assay: Inhibition of human CDK7/cyclinH assessed as enzyme activity at 10 uM; format: protein-complex assay
[26] = target: CDK9/cyclin T1 (Homo sapiens, UniProt P50750); assay: Binding affinity to human CDK9/cyclinT1; format: protein-complex assay
CDK9/cyclin T1, sequence (O60563 whole entry): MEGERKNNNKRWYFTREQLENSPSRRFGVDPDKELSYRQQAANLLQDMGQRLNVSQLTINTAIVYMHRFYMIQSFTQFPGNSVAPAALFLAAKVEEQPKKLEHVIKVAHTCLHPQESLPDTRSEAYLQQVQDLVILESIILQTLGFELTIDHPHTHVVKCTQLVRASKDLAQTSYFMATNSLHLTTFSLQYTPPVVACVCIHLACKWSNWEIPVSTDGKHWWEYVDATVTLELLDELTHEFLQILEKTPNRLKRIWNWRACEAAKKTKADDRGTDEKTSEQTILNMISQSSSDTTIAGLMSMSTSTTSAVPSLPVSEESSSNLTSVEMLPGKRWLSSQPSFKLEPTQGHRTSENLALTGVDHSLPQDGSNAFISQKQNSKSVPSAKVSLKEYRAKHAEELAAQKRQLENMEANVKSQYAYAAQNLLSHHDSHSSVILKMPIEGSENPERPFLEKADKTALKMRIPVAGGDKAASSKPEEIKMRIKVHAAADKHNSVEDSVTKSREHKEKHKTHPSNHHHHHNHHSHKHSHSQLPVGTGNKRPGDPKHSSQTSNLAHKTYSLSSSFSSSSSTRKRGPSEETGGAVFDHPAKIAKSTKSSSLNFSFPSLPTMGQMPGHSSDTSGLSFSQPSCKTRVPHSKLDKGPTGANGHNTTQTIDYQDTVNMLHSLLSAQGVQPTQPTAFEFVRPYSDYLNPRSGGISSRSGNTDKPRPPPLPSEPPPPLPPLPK
CDK9/cyclin T1, sequence (P50750 whole entry): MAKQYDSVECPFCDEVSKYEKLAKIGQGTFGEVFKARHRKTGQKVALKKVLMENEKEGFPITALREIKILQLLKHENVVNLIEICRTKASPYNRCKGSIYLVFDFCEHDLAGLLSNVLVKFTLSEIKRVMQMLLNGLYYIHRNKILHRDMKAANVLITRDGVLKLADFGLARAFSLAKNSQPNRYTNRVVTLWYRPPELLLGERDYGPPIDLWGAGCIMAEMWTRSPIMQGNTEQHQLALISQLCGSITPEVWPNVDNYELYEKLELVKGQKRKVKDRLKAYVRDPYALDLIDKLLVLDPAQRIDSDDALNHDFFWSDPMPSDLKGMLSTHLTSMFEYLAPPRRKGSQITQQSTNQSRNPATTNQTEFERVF

[27] = system: Mus musculus; assay: Toxicity in human HCT116 cells xenografted in SCID mouse at 100 mg/kg, ip relative to untreated control; format: organism-based, HCT-116; set-up: dose 100 mg/kg, route intraperitoneal; details: in vivo; how it was run: as §3
[28] = system: NCI-H460; assay: Antitumor activity against human NCI-H460 cells xenografted in SCID mouse assessed as inhibition of tumor growth at 100 mg/kg, ip relative to untreated control; format: functional, organism-based; set-up: dose 100 mg/kg
How it was run: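 Female SCID mice (15-24 g, 6-8 weeks) were given 5.3 × 10^6 NCI-H460 cells s.c. on the dorsal side. At 4-6 mm tumours (about 6 days) they were randomised into groups of 6 or 7 and dosed i.p. for 9 consecutive days. Tumour size was recorded every 2-5 days; weight = L × W² × 0.5. %T/C and %GI = 100 − %T/C; Student t-test versus control.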

[29] = Cell cycle arrest in mouse BNL-CL2 cells assessed as accumulation of cells at subG1 phase at IC50 concentration after 48 hrs by flow cytometry (reference value: 0%); format: functional
How it was run: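 Normal (BNL CL2) and SV40 large T-antigen transformed (BNL SV A.8) mouse embryonic hepatic cells were treated at IC50 or IC70 concentration for 48 h. Analysis was by FACS, with apoptosis taken as % cells in the sub-G1 peak. Untreated cells served as control.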

## CN(CCc1c[nH]c2ccccc12)C(=O)c1ccc(-c2ccccc2)cc1
[1]
  IC50: 2.2 µM
[2]
  inhibition: inactive
[3]
  Activity: Active
[4]
  inhibition: Active
[5]
  IC50: 2.5 µM
[6]
  inhibition: inactive
[7]
  AUC(0-t): 187 ng·h/mL
[8]
  Activity: <= 10%
[9]
  Activity: inactive
[10]
  Activity: Dose-dependent effect
[11]
  Activity: tde
[12]
  AUC(0-t): 172 ng·h/mL
[13]
  AUC(0-inf): 182 ng·h/mL
[14]
  inhibition at 10 µM: 51%
[15]
  Activity: Active
[16]
  Activity (milli optical density/minute): 6.2
[17]
  inhibition at 10 µM: 14%
[18]
  Activity: 74%
[19]
  solubility: 125 µg/mL (≈ 353 µM)
[20]
  Activity: Active
[21]
  inhibition at 10 µM: 50%
[22]
  Activity (milli optical density/minute): 0.4
[23]
  Activity: 10%
[24]
  IC50: > 500 µM
[25]
  inhibition: inactive
[26]
  IC50: > 1000 µM
[27]
  Activity: Non-toxic
[28]
  Activity: Active
[29]
  Activity: 2%
